Measurements from ChEMBL document CHEMBL5143598, “Cytotoxic Sesquiterpenoids from Ammoides atlantica Aerial Parts” (J Nat Prod, 2022).
Calls of active or inactive are those of the source. The rule behind the calls is not given here.

Experiments:
Jurkat [1] = experiment: Antiproliferative activity against human Jurkat cells assessed as reduction in cell viability measured after 48 hrs by colorimetric based MTT assay; type: functional
In short: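 Jurkat leukemia cells kept in RPMI with 10% FBS, 2 mM L-glutamine and penicillin/streptomycin at 37 °C, 5% CO2. Plated at 3.5 × 10^3 cells/well and left 24 h, then given fresh medium alone or with serial dilutions (40, 20, 10, 5 μM) for 48 h. Staurosporine 0.2 μM served as positive control. MTT added for 3 h, formazan dissolved in DMF/SDS solution at pH 4.5, OD read at 620 nm. Viability calculated as % of DMSO control. IC50 taken as the concentration giving 50% growth inhibition versus control.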

A-375 = experiment: Antiproliferative activity against human A-375 cells assessed as reduction in cell viability measured after 48 hrs by colorimetric based MTT assay; type: functional; conditions: A-375, 48 h
MCF7 = experiment: Antiproliferative activity against human MCF7 cells assessed as reduction in cell viability measured after 48 hrs by colorimetric based MTT assay; type: functional; conditions: MCF7, 48 h
A549 [2] = experiment: Induction of apoptosis in human A549 cells assessed as increase accumulation of hypodiploid nuclei cells measured after 24 hrs by PI staining based flow cytometry analysis; type: functional, cell-based; conditions: dose 5-40 µM, DDE = dose-dependent effect
In short: (§1)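 A549, Jurkat or HaCaT cells plated at 3 × 10^4 cells/well, left 24 h, then exposed to 40, 20, 10 or 5 μM for 24 h. Staurosporine 0.2 μM served as positive control. Cells washed in PBS and stained 30 min at 4 °C in the dark with PI in 0.1% Triton X-100/0.1% sodium citrate. Analysed by flow cytometry with debris excluded by forward scatter and DNA on a log scale. Read-out is % hypodiploid nuclei. Three independent experiments in triplicate, mean ± SEM, Mann–Whitney U test.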

[3] = Antiproliferative activity against human HaCaT cells assessed as reduction in cell viability measured after 48 hrs by colorimetric based MTT assay
Jurkat [4] = experiment: Induction of apoptosis in human Jurkat cells assessed as increase accumulation of hypodiploid nuclei cells measured after 24 hrs by PI staining based flow cytometry analysis; type: functional, cell-based; conditions: dose 5-40 µM, DDE = dose-dependent effect; in short: as §1
HaCaT [5] = experiment: Induction of apoptosis in human HaCaT cells assessed as increase accumulation of hypodiploid nuclei cells at 5 to 40 uM measured after 24 hrs by PI staining based flow cytometry analysis; type: functional, cell-based; conditions: dose 5-40 µM; in short: as §1
HaCaT [6] = experiment: Induction of cell cycle arrest in human HaCaT cells assessed as accumulation at G2 phase at 40 uM measured after 24 hrs by PI staining based flow cytometry analysis; type: functional
In short: (§2)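 HaCaT or Jurkat cells plated at 3 × 10^4 cells/well, left 24 h, then treated with 40, 20, 10 or 5 μM for 24 h. Staurosporine 0.2 μM served as positive control. DNA stained with PI and 10 000 events per sample acquired by flow cytometry. Percentages of cells in G0/G1, S and G2/M were derived from the DNA profiles. Three independent experiments in triplicate, mean ± SEM, Mann–Whitney U test.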

A549 [7] = experiment: Antiproliferative activity against human A549 cells assessed as reduction in cell viability measured after 48 hrs by colorimetric based MTT assay; type: functional; conditions: A549, 48 h
Jurkat [8] = experiment: Induction of cell cycle arrest in human Jurkat cells assessed as accumulation at S phase measured after 24 hrs by PI staining based flow cytometry analysis; type: functional; conditions: dose 5-40 µM, DDE = dose-dependent effect; in short: as §2
A549 [9] = experiment: Induction of apoptosis in human A549 cells assessed as increase accumulation of hypodiploid nuclei cells at 5 to 40 uM measured after 24 hrs by PI staining based flow cytometry analysis; type: functional, cell-based; conditions: dose 5-40 µM; in short: as §1
HaCaT [10] = experiment: Induction of apoptosis in human HaCaT cells assessed as increase accumulation of hypodiploid nuclei cells measured after 24 hrs by PI staining based flow cytometry analysis; type: functional, cell-based; conditions: dose 5-40 µM, DDE = dose-dependent effect; in short: as §1

## CN[C@@H]1C[C@H]2O[C@@](C)([C@@H]1OC)n1c3ccccc3c3c4c(c5c6ccccc6n2c5c31)C(=O)NC4 [STAUROSPORINE]
Jurkat [1]
  IC50: 3.2 µM

## C=C1C(=O)O[C@@H]2C1C[C@@H](OC(C)=O)[C@@](C)(O)[C@@]13O[C@@H]1[C@@H]1O[C@]1(C)[C@H]23 (stereo not given in full)
A-375
  IC50: 3.7 µM
MCF7
  IC50: 9.6 µM
A549 [2]
  Activity: Dde
[3]
  IC50 at 48 h: 1.6 µM
Jurkat [1]
  IC50: 5 µM
Jurkat [4]
  Activity: Dde
HaCaT [5]
  Activity: Active
HaCaT [6]
  Activity: Active
A549 [7]
  IC50: > 10 µM
Jurkat [8]
  Activity: Dde
A549 [9]
  Activity: Active
HaCaT [10]
  Activity: Dde

## C=C1C(=O)O[C@@H]2C1C[C@@H](OC(C)=O)[C@](C)(O)[C@@]13C=C[C@@](C)(OO1)C23 (stereo not given in full)
A-375
  IC50: > 10 µM
MCF7
  IC50: > 10 µM
[3]
  IC50 at 48 h: 1.7 µM
Jurkat [1]
  IC50: 4.7 µM
A549 [7]
  IC50: 4.1 µM

## C=C1C(=O)O[C@@H]2[C@H]1C[C@@H](OC(C)=O)[C@@](C)(O)[C@]13O[C@H]1[C@@H](Cl)[C@](C)(O)[C@H]23
A-375
  IC50: > 10 µM
MCF7
  IC50: > 10 µM
[3]
  IC50 at 48 h: 3.5 µM
Jurkat [1]
  IC50: > 10 µM
A549 [7]
  IC50: > 10 µM

## C=C1[C@@H]2[C@H]3OC(=O)C(COC(C)=O)=C3CC[C@@]2(C)[C@H](O)C[C@@H]1O
A-375
  IC50: > 10 µM
MCF7
  IC50: > 10 µM
[3]
  IC50 at 48 h: > 10 µM
Jurkat [1]
  IC50: > 10 µM
A549 [7]
  IC50: > 10 µM

## C=C(C)[C@@H](O)CC[C@@H](C)C1C[C@H](O)C(C)=C[C@@H]1O (relative stereo)
A-375
  IC50: > 10 µM
MCF7
  IC50: > 10 µM
[3]
  IC50 at 48 h: > 10 µM
Jurkat [1]
  IC50: > 10 µM
A549 [7]
  IC50: > 10 µM

## CC(=O)O[C@@H]1CC(C)=C2C(=O)C=C(C)[C@@H]2[C@@H](O)[C@H]1C(C)C(=O)O (relative stereo)
A-375
  IC50: > 10 µM
MCF7
  IC50: > 10 µM
[3]
  IC50 at 48 h: > 10 µM
Jurkat [1]
  IC50: > 10 µM
A549 [7]
  IC50: > 10 µM

## C=C1[C@@H]2[C@@H](OC(C)=O)/C(=C(\CO)C(=O)O)CC[C@@]2(C)[C@H](O)C[C@@H]1O
A-375
  IC50: > 10 µM
MCF7
  IC50: > 10 µM
[3]
  IC50 at 48 h: > 10 µM
Jurkat [1]
  IC50: > 10 µM
A549 [7]
  IC50: > 10 µM

## C=C1C(=O)O[C@H]([C@H]2C(=O)C=C[C@]2(C)O)[C@@H]1CCC(C)=O
A-375
  IC50: > 10 µM
MCF7
  IC50: > 10 µM
[3]
  IC50 at 48 h: > 10 µM
Jurkat [1]
  IC50: > 10 µM
A549 [7]
  IC50: > 10 µM

## C=C1C(=O)O[C@H]2[C@H]1C[C@H](OC(C)=O)[C@](C)(O)[C@@]1(O)[C@@H](O)[C@H]3O[C@@]3(C)[C@H]21 (relative stereo)
A-375
  IC50: > 10 µM
MCF7
  IC50: > 10 µM
[3]
  IC50 at 48 h: > 10 µM
Jurkat [1]
  IC50: > 10 µM
A549 [7]
  IC50: > 10 µM

## C[C@H]1CC[C@]23O[C@]12C[C@H](C(C)(C)O)CC[C@@]3(C)O (relative stereo)
A-375
  IC50: > 10 µM
MCF7
  IC50: > 10 µM
[3]
  IC50 at 48 h: > 10 µM
Jurkat [1]
  IC50: > 10 µM
A549 [7]
  IC50: > 10 µM

## CC(C)(O)/C=C/[C@H]1OC(=O)C[C@]1(C)O (relative stereo)
A-375
  IC50: > 10 µM
MCF7
  IC50: > 10 µM
[3]
  IC50 at 48 h: > 10 µM
Jurkat [1]
  IC50: > 10 µM
A549 [7]
  IC50: > 10 µM

## C=C1C(=O)O[C@H](C2=C(C)[C@@H](O)CC2=O)[C@@H]1CCC(C)=O
A-375
  IC50: > 10 µM
MCF7
  IC50: > 10 µM
A549 [2]
  Activity: Dde
[3]
  IC50 at 48 h: 2.9 µM
Jurkat [1]
  IC50: 7.7 µM
Jurkat [4]
  Activity: Dde
HaCaT [5]
  Activity: Active
HaCaT [6]
  Activity: Active
A549 [7]
  IC50: 8.9 µM
Jurkat [8]
  Activity: Dde
A549 [9]
  Activity: Active
HaCaT [10]
  Activity: Dde
